# According to ChEMBL document CHEMBL2396638, “Structure-activity relationship studies and sleep-promoting activity of novel 1-chloro-5,6,7,8-tetrahydroimidazo[1,5-a]pyrazine derivatives as dual orexin receptor antagonists. Part 2” (Bioorg Med Chem Lett, 2013):
# What was measured:
# Orexin receptor type 2 = biological target: T1, Orexin receptor type 2 (Homo sapiens, UniProt O43614); assay: Antagonist activity at human OX2R expressed in CHO cells assessed as inhibition of calcium mobilization by FLIPR assay; assay type: functional, cell-based
# T1 sequence (O43614 whole entry): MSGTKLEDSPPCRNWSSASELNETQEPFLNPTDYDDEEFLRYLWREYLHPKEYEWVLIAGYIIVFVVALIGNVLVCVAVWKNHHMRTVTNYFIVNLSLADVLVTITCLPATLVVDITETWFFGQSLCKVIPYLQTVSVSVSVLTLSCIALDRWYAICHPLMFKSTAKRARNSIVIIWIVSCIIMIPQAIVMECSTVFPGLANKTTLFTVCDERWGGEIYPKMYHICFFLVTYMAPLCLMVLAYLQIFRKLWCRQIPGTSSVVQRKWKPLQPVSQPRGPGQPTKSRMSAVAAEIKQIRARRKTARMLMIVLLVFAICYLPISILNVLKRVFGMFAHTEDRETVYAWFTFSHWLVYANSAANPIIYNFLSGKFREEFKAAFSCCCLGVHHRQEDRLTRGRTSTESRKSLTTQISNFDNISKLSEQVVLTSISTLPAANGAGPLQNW
# How it was run: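 CHO cells stably expressing human OX2R, loaded with fluo-3 AM calcium dye at 37 °C in 5% CO2, then washed. Antagonist added at varying concentrations before an approximate EC80 of orexin A. Ca2+ mobilization read by FLIPR; IC50 taken as concentration inhibiting 50% of the orexin A-induced calcium response.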
# [1] = biological target: T2, Orexin/Hypocretin receptor type 1 (Homo sapiens, UniProt O43613); assay: Antagonist activity at human OX1R expressed in CHO cells assessed as inhibition of calcium mobilization by FLIPR assay; assay type: functional, cell-based
# T2 sequence (O43613 whole entry): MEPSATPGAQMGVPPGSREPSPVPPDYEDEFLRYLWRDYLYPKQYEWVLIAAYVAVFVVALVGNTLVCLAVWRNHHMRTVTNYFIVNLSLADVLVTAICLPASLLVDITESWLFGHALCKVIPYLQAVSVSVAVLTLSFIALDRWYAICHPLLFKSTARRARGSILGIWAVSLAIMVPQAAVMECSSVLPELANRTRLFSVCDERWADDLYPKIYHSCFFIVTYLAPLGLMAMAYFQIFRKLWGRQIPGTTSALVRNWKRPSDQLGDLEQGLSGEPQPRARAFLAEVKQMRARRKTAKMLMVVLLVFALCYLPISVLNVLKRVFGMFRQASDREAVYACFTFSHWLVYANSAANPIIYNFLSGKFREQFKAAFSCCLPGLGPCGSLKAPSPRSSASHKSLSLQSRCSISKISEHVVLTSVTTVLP
# [2] = Drug uptake in Wistar rat brain at 100 mg/kg, po after 3 hrs; assay type: ADME, organism-based; set-up: dose 100 mg/kg, route oral; settings: read-out: Drug uptake
# How it was run: (§1)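 Male Wistar rats on 12 h light/dark cycle dosed orally at 100 mg/kg in PEG-400. Plasma and brain collected from the same animal at 3 h (±5 min). Blood drawn from caudal vena cava into EDTA and centrifuged for plasma. Brain taken after cardiac perfusion with 0.9% NaCl and homogenized in one volume cold phosphate buffer pH 7.4.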
# [3] = Plasma concentration in Wistar rat at 100 mg/kg, po after 3 hrs; assay type: ADME, organism-based; set-up: dose 100 mg/kg, route oral; how it was run: as §1
# [4] = Ratio of drug level from brain to plasma in Wistar rat at 100 mg/kg, po after 3 hrs; assay type: ADME, organism-based; set-up: dose 100 mg/kg, route oral; settings: read-out: BPR; how it was run: as §1
# MDR1 (human) [5] = assay: Apparent permeability across apical to basolateral side in MDCK cells expressing human MDR1; assay type: ADME, cell-based, Canis lupus familiaris; settings: dog
# Rattus norvegicus [6] = assay: Sleep-promoting activity in Wistar rat electroencephalographic model assessed as time spent in non-rapid eye movement sleep at 100 mg/kg, po measured over 12 hrs relative to total sleep time (reference value: 85.4 to 87.3%); assay type: functional
# How it was run: (§2)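 Freely moving adult male Wistar rats carrying radiotelemetric implants recording EEG, EMG and locomotor activity in the home cage. Oral dose of 100 mg/kg in 100% PEG-400 given at the start of the dark phase. Crossover design with 12 or 16 rats per group and at least 4-day washout. Read-outs over the 12 h night versus vehicle; means ± SEM, paired t-test.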
# Rattus norvegicus [7] = assay: Sleep-promoting activity in Wistar rat electroencephalographic model assessed as increase in time spent in rapid eye movement sleep at 100 mg/kg, po measured over 12 hrs relative to vehicle-treated control; assay type: functional; how it was run: as §2
# MDR1 (human) [8] = assay: Apparent permeability across basolateral to apical side in MDCK cells expressing human MDR1; assay type: ADME, cell-based, Canis lupus familiaris; settings: dog
# MDR1 (human) [9] = assay: Efflux ratio of apparent permeability […] to apical side in MDCK cells expressing human MDR1; assay type: ADME, cell-based, Canis lupus familiaris; settings: dog
# Rattus norvegicus [10] = assay: Sleep-promoting activity in Wistar rat electroencephalographic model assessed as time spent in rapid eye movement sleep at 100 mg/kg, po measured over 12 hrs relative to total sleep time (reference value: 12.7 to 14.6%); assay type: functional; how it was run: as §2
# Rattus norvegicus [11] = assay: Sleep-promoting activity in Wistar rat electroencephalographic model assessed as increase in time spent in non-rapid eye movement sleep at 100 mg/kg, po measured over 12 hrs relative to vehicle-treated control; assay type: functional; how it was run: as §2
# Rattus norvegicus [12] = assay: Sleep-promoting activity in Wistar rat electroencephalographic model assessed as decrease in home cage activity at 100 mg/kg, po measured over 12 hrs relative to vehicle-treated control; assay type: functional; set-up: scale not given: the % may be the effect or the level left; how it was run: as §2
# Rattus norvegicus [13] = assay: Sleep-promoting activity in Wistar rat electroencephalographic model assessed as reduction of time spent in active wake at 100 mg/kg, po measured over 12 hrs relative to vehicle-treated control; assay type: functional; set-up: scale not given: the % may be the effect or the level left; how it was run: as §2
Compound,IC50 (Orexin receptor type 2) [nM],IC50 [1] [nM],concentration at 3 h [2] [nM],concentration at 3 h [3] [µM],Kp at 3 h [4],further results
CCc1nc(Cl)c2n1CCN([C@@H](C(=O)NC)c1ccccc1)[C@H]2CCc1ccc(C#N)cc1,16,3900,,,,
CNC(=O)[C@@H](c1ccccc1)N1CCn2c(C3CC3)nc(Cl)c2[C@@H]1CCc1ccc(C(F)(F)F)c(F)c1,10,53,450,6.8,0.07,
CCc1nc(Cl)c2n1CCN([C@@H](C(=O)NC)c1ccccc1)[C@H]2CCc1ccc(F)c(C(F)(F)F)c1,16,378,,,,
CCc1nc(Cl)c2n1CCN([C@@H](C(=O)NC)c1ccccc1)[C@H]2CCc1cc(F)c(C(F)(F)F)cc1F,17,32,,,,
CCc1nc(Cl)c2n1CCN([C@@H](C(=O)NC)c1ccccc1)[C@H]2CCc1ccc(F)c(F)c1F,5,30,18,0.387,0.05,
CCc1nc(Cl)c2n1CCN([C@@H](C(=O)NC)c1ccccc1)[C@H]2CCc1ccc(C(F)(F)F)cc1F,12,45,363,6.42,0.06,
CNC(=O)[C@@H](c1ccccc1)N1CCc2cc(OC)c(OC)cc2[C@@H]1CCc1ccc(C(F)(F)F)cc1 [ALMOREXANT],,,,,,Activity (Rattus norvegicus [6]): 85.8%; Activity (Rattus norvegicus [7]): 38%; Activity (Rattus norvegicus [10]): 14.2%; Activity (Rattus norvegicus [11]): 20%; Activity (Rattus norvegicus [12]): 43%; Activity (Rattus norvegicus [13]): 20%
CCc1nc(Cl)c2n1CCN([C@@H](C(=O)NC)c1ccccc1)[C@H]2CCc1ccc(C(F)(F)F)c(Cl)c1,18,20,128,1.6,0.08,
CCc1nc(Cl)c2n1CCN([C@@H](C(=O)NC)c1ccccc1)[C@H]2CCc1ccc(OC(F)(F)F)cc1,18,203,,,,
CNC(=O)[C@@H](c1ccccc1)N1CCn2c(C3CC3)nc(Cl)c2[C@@H]1CCc1ccc(OC(F)F)c(F)c1,2,170,,,,
CCc1nc(Cl)c2n1CCN([C@@H](C(=O)NC)c1ccccc1)[C@H]2CCc1cccc(C(F)(F)F)c1F,9,16,136,1.85,0.07,

# The remaining compounds from weak to strong by IC50 [1], led by results:
IC50 (Orexin receptor type 2) [nM],IC50 [1] [nM],concentration at 3 h [2] [nM],concentration at 3 h [3] [µM],Kp at 3 h [4],Compound,further results
227,547,,,,CCc1nc(Cl)c2n1CCN([C@@H](C(=O)NC)c1ccccc1)[C@@H]2CCc1ccc(C(F)(F)F)c(F)c1,
9,431,,,,CCc1nc(Cl)c2n1CCN([C@@H](C(=O)NC)c1ccccc1)[C@H]2COc1ccc(C(F)(F)F)cc1,
4,312,,,,CCc1nc(Cl)c2n1CCN([C@@H](C(=O)NC)c1ccccc1)[C@H]2COc1cccc(C(F)(F)F)c1,
26,94,338,6.76,0.05,CNC(=O)[C@@H](c1ccccc1)N1CCn2c(C3CC3)nc(Cl)c2[C@@H]1CCc1ccc(C(F)(F)F)cc1F,
1,74,,,,CCc1nc(Cl)c2n1CCN([C@@H](C(=O)NC)c1ccccc1)[C@H]2CCc1ccc(OC(F)F)cc1,
10,72,,,,CCc1nc(Cl)c2n1CCN([C@@H](C(=O)NC)c1ccccc1)[C@H]2CCc1cccc(C(F)(F)F)c1,
,30,,,,CNC(=O)[C@@H](c1ccccc1)N1CCn2c(C3CC3)nc(Cl)c2[C@@H]1CCc1ccc(C(F)(F)F)cc1,
7,18,1220,9.81,0.12,CCc1nc(Cl)c2n1CCN([C@@H](C(=O)NC)c1ccccc1)[C@H]2CCc1ccc(C(F)(F)F)c(F)c1,Papp A→B (MDR1 (human) [5]): 1.98 ×10⁻⁶ cm/s; Activity (Rattus norvegicus [6]): 86.2%; Activity (Rattus norvegicus [7]): 9%; Papp B→A (MDR1 (human) [8]): 68.8 ×10⁻⁶ cm/s; efflux ratio (MDR1 (human) [9]): 35; Activity (Rattus norvegicus [10]): 13.8%; Activity (Rattus norvegicus [11]): 16%; Activity (Rattus norvegicus [12]): 36%; Activity (Rattus norvegicus [13]): 13%
14,17,695,6.77,0.1,CCc1nc(Cl)c2n1CCN([C@@H](C(=O)NC)c1ccccc1)[C@H]2CCc1ccc(C(F)(F)F)c(F)c1F,
8,16,,,,CCc1nc(Cl)c2n1CCN([C@@H](C(=O)NC)c1ccccc1)[C@H]2CCc1cc(F)c(C(F)(F)F)c(F)c1,
